Reference: ChEMBL document CHEMBL3124867, “Hepatitis C replication inhibitors that target the viral NS4B protein” (J Med Chem, 2014)
≈ marks a conversion by molar mass, not a printed value.

What was measured:
Hepatocyte [1] = assay: Drug metabolism in human hepatocytes assessed as oxidation of the terminal bicyclohexane substituent at 10 uM by LC/MS/MS analysis; assay type: ADME, cell-based
[2] = Clearance in CD rat at 1 mg/kg, iv by LC/MS/MS analysis; assay type: ADME, organism-based; design: dose 1 mg/kg, route intravenous; settings: in vivo
Method in brief: (§1)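 Intravenous dose of 1 mg/kg in DMSO/20% HP-β-CD (10:90) (n = 4). Clearance, Vdss and t1/2 were derived from the plasma concentration–time profiles.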

Hepatitis C virus [3] = assay: Antiviral activity against Hepatitis C virus genotype 1b expressing NS4B H94N mutant infected in human HuH7 cells after 48 hrs by luciferase reporter gene assay; assay type: functional, organism-based, Hepacivirus hominis; settings: Huh-7, 48 h
Hepatocyte [4] = assay: Drug metabolism in rat hepatocytes assessed as oxidation of the terminal bicyclohexane substituent at 10 uM by LC/MS/MS analysis; assay type: ADME, cell-based
Hepatitis C virus [5] = assay: Antiviral activity against Hepatitis C virus genotype 1b infected in human HuH7 cells after 48 hrs by luciferase reporter gene assay; assay type: functional, organism-based, Hepacivirus hominis; settings: Huh-7, 48 h
Hepatitis C virus [6] = assay: Antiviral activity against Hepatitis C virus genotype 1a infected in human HuH7 cells after 48 hrs by luciferase reporter gene assay; assay type: functional, organism-based, Hepacivirus hominis; settings: subtype 1a, Huh-7, 48 h
[7] = Lipophilicity, log D of the compound by chromatographic analysis; assay type: physicochemical
Method in brief: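 Lipophilicity was measured chromatographically and reported as ChromLogD; ≥6 replicates.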

[8] = Displacement of [3H]-3-(1-(3-chloro-6-isopropyl-8-(trifluoromethyl)imidazo[1,2-a]pyridine-2-carbonyl)piperidin-4-yl)oxazolidin-2-one from HCV genotype 1b C-terminal His-tagged NS4B (1 to 261 aa) expressed in baculovirus infected SF9 cells after overnight incubation; design: species or system Hepatitis C virus subtype 1b
Hepatitis C virus [9] = assay: Antiviral activity against Hepatitis C virus genotype 1b expressing NS4B V105M mutant infected in human HuH7 cells after 48 hrs by luciferase reporter gene assay; assay type: functional, organism-based, Hepacivirus hominis; settings: Huh-7, 48 h
[10] = Oral bioavailability in cynomolgus monkey at 5 mg/kg by LC/MS/MS analysis; assay type: ADME, organism-based, Macaca fascicularis; settings: in vivo
Method in brief: (§2)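 Oral dose of 5 mg/kg in DMSO/20% HP-β-CD (10:90), with a matching iv group for bioavailability. Plasma concentration–time profiles gave AUC0−∞ and F.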

[11] = AUC (0 to infinity) in CD rat at 5 mg/kg, po by LC/MS/MS analysis; assay type: ADME, organism-based; design: time infinity, dose 5 mg/kg, route oral; settings: plasma; method in brief: as §2
[12] = Plasma protein binding in CD rat at 5 uM after 4 hrs by rapid equilibrium dialysis method; assay type: ADME, cell-free; settings: read-out: PPB (converted)
[13] = Volume of distribution at steady state in cynomolgus monkey at 1 mg/kg, iv by LC/MS/MS analysis; assay type: ADME, organism-based, Macaca fascicularis; design: dose 1 mg/kg, route intravenous; settings: in vivo, read-out: Vdss; method in brief: as §1
[14] = Clearance in beagle dog at 1 mg/kg, iv by LC/MS/MS analysis; assay type: ADME, organism-based, Canis lupus familiaris; design: dose 1 mg/kg, route intravenous; settings: in vivo; method in brief: as §1
Cytochrome P450 2D6 = Cytochrome P450 2D6 (Homo sapiens, UniProt P10635); assay: Inhibition of CYP2D6 in human liver microsomes after 10 mins by LC/MS/MS analysis; assay type: ADME
Method in brief: (§3)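 Cytochrome P450 isozymes 3A4, 1A2, 2C9, 2C19 and 2D6 were tested for inhibition up to 20 μM, with IC50 reported.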

Cytochrome P450 2C19 = Cytochrome P450 2C19 (Homo sapiens, UniProt P33261); assay: Inhibition of CYP2C19 in human liver microsomes after 10 mins by LC/MS/MS analysis; assay type: ADME; method in brief: as §3
[15] = Volume of distribution at steady state in CD rat at 1 mg/kg, iv by LC/MS/MS analysis; assay type: ADME, organism-based; design: dose 1 mg/kg, route intravenous; settings: in vivo, read-out: Vdss; method in brief: as §1
[16] = Half life in CD-1 mouse at 1 mg/kg, iv by LC/MS/MS analysis; assay type: ADME, organism-based; design: dose 1 mg/kg, route intravenous; settings: in vivo; method in brief: as §1
[17] = Half life in cynomolgus monkey at 1 mg/kg, iv by LC/MS/MS analysis; assay type: ADME, organism-based, Macaca fascicularis; design: dose 1 mg/kg, route intravenous; settings: in vivo; method in brief: as §1
[18] = AUC (0 to infinity) in beagle dog at 5 mg/kg, po by LC/MS/MS analysis; assay type: ADME, organism-based, Canis lupus familiaris; design: time infinity, dose 5 mg/kg, route oral; settings: plasma; method in brief: as §2
[19] = Half life in CD rat at 1 mg/kg, iv by LC/MS/MS analysis; assay type: ADME, organism-based; design: dose 1 mg/kg, route intravenous; settings: in vivo; method in brief: as §1
Liver microsome [20] = assay: Drug metabolism in human liver microsomes assessed as generation of reactive metabolites at 10 uM after 30 mins by glutathione-trapping assay; assay type: ADME; settings: 0.5 h
Method in brief: (§4)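 Rat and human liver microsomes were incubated with compound, and a glutathione-trapping assay was used to detect reactive metabolites.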

[21] = Plasma protein binding in cynomolgus monkey at 5 uM after 4 hrs by rapid equilibrium dialysis method; assay type: ADME, cell-free, Macaca fascicularis; settings: read-out: PPB (converted)
[22] = Oral bioavailability in CD-1 mouse at 5 mg/kg by LC/MS/MS analysis; assay type: ADME, organism-based; settings: in vivo; method in brief: as §2
[23] = Clearance in cynomolgus monkey at 1 mg/kg, iv by LC/MS/MS analysis; assay type: ADME, organism-based, Macaca fascicularis; design: dose 1 mg/kg, route intravenous; settings: in vivo; method in brief: as §1
Cytochrome P450 1A2 = target: T1, Cytochrome P450 1A2 (Homo sapiens, UniProt P05177); assay: Inhibition of CYP1A2 in human liver microsomes after 10 mins by LC/MS/MS analysis; assay type: ADME; method in brief: as §3
T1 sequence (P05177 whole entry): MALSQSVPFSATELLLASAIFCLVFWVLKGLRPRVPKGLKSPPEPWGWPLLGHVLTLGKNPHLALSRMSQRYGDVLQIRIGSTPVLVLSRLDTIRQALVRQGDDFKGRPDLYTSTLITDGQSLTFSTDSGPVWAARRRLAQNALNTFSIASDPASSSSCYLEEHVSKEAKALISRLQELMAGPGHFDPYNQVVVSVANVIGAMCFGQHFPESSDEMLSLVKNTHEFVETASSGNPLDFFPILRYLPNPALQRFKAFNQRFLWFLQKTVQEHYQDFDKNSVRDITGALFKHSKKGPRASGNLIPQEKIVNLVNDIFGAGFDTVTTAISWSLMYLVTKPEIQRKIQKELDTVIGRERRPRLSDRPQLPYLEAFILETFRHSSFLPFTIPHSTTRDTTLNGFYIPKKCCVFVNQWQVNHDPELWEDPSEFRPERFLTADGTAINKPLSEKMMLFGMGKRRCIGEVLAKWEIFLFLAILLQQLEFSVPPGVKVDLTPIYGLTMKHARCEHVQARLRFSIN

[24] = Half life in beagle dog at 1 mg/kg, iv by LC/MS/MS analysis; assay type: ADME, organism-based, Canis lupus familiaris; design: dose 1 mg/kg, route intravenous; settings: in vivo; method in brief: as §1
Cytochrome P450 2C9 = Cytochrome P450 2C9 (Homo sapiens, UniProt P11712); assay: Inhibition of CYP2C9 in human liver microsomes after 10 mins by LC/MS/MS analysis; assay type: ADME; method in brief: as §3
[25] = AUC (0 to infinity) in cynomolgus monkey at 5 mg/kg, po by LC/MS/MS analysis; assay type: ADME, organism-based, Macaca fascicularis; design: time infinity, dose 5 mg/kg, route oral; settings: plasma; method in brief: as §2
[26] = Aqueous solubility in fasted state simulated intestinal fluid at pH 6.5 by LC/UV analysis; assay type: physicochemical
[27] = Clearance in CD-1 mouse at 1 mg/kg, iv by LC/MS/MS analysis; assay type: ADME, organism-based; design: dose 1 mg/kg, route intravenous; settings: in vivo; method in brief: as §1
[28] = Volume of distribution at steady state in CD-1 mouse at 1 mg/kg, iv by LC/MS/MS analysis; assay type: ADME, organism-based; design: dose 1 mg/kg, route intravenous; settings: in vivo, read-out: Vdss; method in brief: as §1
[29] = Oral bioavailability in beagle dog at 5 mg/kg by LC/MS/MS analysis; assay type: ADME, organism-based, Canis lupus familiaris; settings: in vivo; method in brief: as §2
Liver microsome [30] = assay: Drug metabolism in rat liver microsomes assessed as generation of reactive metabolites at 10 uM after 30 mins by glutathione-trapping assay; assay type: ADME; settings: 0.5 h; method in brief: as §4
[31] = Oral bioavailability in CD rat at 5 mg/kg by LC/MS/MS analysis; assay type: ADME, organism-based; settings: in vivo; method in brief: as §2
[32] = Plasma protein binding in human at 5 uM after 4 hrs by rapid equilibrium dialysis method; assay type: ADME, cell-free; settings: read-out: PPB (converted)
[33] = Plasma protein binding in beagle dog at 5 uM after 4 hrs by rapid equilibrium dialysis method; assay type: ADME, cell-free, Canis lupus familiaris; settings: read-out: PPB (converted)
Cytochrome P450 3A4 = Cytochrome P450 3A4 (Homo sapiens, UniProt P08684); assay: Inhibition of CYP3A4 in human liver microsomes after 7 mins by LC/MS/MS analysis; assay type: ADME; method in brief: as §3
[34] = Volume of distribution at steady state in beagle dog at 1 mg/kg, iv by LC/MS/MS analysis; assay type: ADME, organism-based, Canis lupus familiaris; design: dose 1 mg/kg, route intravenous; settings: in vivo, read-out: Vdss; method in brief: as §1
[35] = AUC (0 to infinity) in CD-1 mouse at 5 mg/kg, po by LC/MS/MS analysis; assay type: ADME, organism-based; design: time infinity, dose 5 mg/kg, route oral; settings: plasma; method in brief: as §2
[36] = Plasma protein binding in CD-1 mouse at 5 uM after 4 hrs by rapid equilibrium dialysis method; assay type: ADME, cell-free; settings: read-out: PPB (converted)

Chain of Cytochrome P450 2C9 (P11712 whole entry): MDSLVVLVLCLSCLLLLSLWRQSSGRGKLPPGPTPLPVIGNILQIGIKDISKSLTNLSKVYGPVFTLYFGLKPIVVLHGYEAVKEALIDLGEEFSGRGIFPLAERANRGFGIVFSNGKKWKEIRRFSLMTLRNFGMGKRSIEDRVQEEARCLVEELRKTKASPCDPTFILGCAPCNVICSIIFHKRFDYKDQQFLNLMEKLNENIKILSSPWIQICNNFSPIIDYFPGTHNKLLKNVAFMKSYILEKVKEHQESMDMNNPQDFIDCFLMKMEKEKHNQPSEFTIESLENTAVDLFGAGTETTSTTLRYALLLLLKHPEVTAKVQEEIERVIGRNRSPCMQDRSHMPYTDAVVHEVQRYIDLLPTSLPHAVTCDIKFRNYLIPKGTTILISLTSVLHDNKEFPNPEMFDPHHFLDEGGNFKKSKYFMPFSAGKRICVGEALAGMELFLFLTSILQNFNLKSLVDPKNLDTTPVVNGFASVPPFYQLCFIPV
Chain of Cytochrome P450 2C19 (P33261 whole entry): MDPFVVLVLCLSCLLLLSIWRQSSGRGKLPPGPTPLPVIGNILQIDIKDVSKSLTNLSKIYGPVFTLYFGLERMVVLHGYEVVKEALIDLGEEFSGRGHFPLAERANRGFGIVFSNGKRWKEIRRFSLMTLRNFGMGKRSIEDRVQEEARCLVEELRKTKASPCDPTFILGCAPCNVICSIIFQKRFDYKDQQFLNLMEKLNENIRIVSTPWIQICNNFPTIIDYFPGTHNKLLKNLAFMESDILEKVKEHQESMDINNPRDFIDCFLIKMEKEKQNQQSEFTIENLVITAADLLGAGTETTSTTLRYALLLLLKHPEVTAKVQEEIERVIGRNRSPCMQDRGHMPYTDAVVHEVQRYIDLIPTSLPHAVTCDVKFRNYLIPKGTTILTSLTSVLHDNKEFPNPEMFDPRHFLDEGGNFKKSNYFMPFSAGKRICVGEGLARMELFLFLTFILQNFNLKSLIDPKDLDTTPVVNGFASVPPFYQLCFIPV
Chain of Cytochrome P450 3A4 (P08684 whole entry): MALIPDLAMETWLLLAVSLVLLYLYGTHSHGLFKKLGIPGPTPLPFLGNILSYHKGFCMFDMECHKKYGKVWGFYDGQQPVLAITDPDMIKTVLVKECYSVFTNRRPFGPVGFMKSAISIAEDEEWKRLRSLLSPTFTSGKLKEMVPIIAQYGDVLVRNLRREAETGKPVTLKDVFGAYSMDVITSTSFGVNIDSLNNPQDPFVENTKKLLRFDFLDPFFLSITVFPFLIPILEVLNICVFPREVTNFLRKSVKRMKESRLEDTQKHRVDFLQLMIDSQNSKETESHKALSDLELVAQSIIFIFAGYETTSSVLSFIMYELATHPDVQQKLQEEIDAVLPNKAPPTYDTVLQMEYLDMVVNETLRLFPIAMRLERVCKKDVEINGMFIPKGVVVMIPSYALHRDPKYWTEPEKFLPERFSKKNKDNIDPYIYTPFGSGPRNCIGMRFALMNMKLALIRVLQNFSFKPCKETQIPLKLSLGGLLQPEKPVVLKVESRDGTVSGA
Chain of Cytochrome P450 2D6 (P10635 whole entry): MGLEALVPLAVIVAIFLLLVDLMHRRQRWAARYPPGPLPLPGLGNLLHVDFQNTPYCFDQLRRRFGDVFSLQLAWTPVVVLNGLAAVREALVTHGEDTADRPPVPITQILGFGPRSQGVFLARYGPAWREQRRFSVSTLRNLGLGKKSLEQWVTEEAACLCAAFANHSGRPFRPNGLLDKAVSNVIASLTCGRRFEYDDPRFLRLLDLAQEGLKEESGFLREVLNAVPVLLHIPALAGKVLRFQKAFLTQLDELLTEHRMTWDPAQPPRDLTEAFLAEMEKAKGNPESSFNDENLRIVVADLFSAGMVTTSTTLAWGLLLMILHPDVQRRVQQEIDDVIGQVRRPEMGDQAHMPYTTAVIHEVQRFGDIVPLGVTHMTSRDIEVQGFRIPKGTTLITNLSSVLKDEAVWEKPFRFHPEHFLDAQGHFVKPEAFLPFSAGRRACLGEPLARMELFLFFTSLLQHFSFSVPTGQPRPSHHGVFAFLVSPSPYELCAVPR

In the case of `O=C(c1nn2c(C(F)(F)F)cc(C3CC3)cc2c1Cl)N1CCN([C@@H]2C[C@H]3C[C@H]3C2)C(=O)C1`, the Stability (Hepatocyte [1]) is reported as “Unstable”, the clearance [2] is reported as 70 mL/min/kg and the EC50 (Hepatitis C virus [3]) is reported as 0.7 nM. For the same molecule, the Stability (Hepatocyte [4]) was “Unstable”, the EC50 (Hepatitis C virus [5]) was 0.06 nM and the EC50 (Hepatitis C virus [6]) was 0.1 nM. The chromatographic logD [7] was 6.4, the IC50 [8] was 4 nM and the EC50 (Hepatitis C virus [9]) was 2 nM.
In the case of `O=C(c1nn2c(C(F)(F)F)cc(C3CC3)cc2c1Cl)N1CCN([C@H]2C[C@@H]3C[C@@H]3[C@@H]2O)C(=O)C1`, the bioavailability [10] is reported as 97%, the AUC(0-inf) [11] is reported as 3100 ng·h/mL and the fraction unbound at 4 h, 5 µM [12] is reported as 0.04. The Vd [13] was 0.7 L/kg, the clearance [14] was 6 mL/min/kg and the IC50 (Cytochrome P450 2D6) was > 20000 nM. For the same molecule, the IC50 (Cytochrome P450 2C19) was > 20000 nM, the Vd [15] was 2 L/kg and the half-life [16] was 0.4 h. The clearance [2] was 25 mL/min/kg, the half-life [17] was 4 h and the AUC(0-inf) [18] was 25000 ng·h/mL. The half-life [19] was 2 h, the Stability (Liver microsome [20]) was “Stable” and the fraction unbound at 4 h, 5 µM [21] was 0.09. The bioavailability [22] was 12%, the clearance [23] was 3 mL/min/kg and the EC50 (Hepatitis C virus [3]) was 5 nM. The IC50 (Cytochrome P450 1A2) was > 20000 nM, the half-life [24] was 2 h and the EC50 (Hepatitis C virus [5]) was 0.3 nM. The IC50 (Cytochrome P450 2C9) was > 20000 nM, the AUC(0-inf) [25] was 25000 ng·h/mL and the solubility [26] was 310 µg/mL (≈ 642 µM). The EC50 (Hepatitis C virus [6]) was 0.6 nM, the chromatographic logD [7] was 4.6 and the clearance [27] was 19 mL/min/kg. The Vd [28] was 0.6 L/kg, the bioavailability [29] was > 100% and the Stability (Liver microsome [30]) was “Stable”. For the same molecule, the bioavailability [31] was 92%, the fraction unbound at 4 h, 5 µM [32] was 0.06 and the fraction unbound at 4 h, 5 µM [33] was 0.07. For the same molecule, the IC50 (Cytochrome P450 3A4) was > 20000 nM, the Vd [34] was 0.7 L/kg and the AUC(0-inf) [35] was 1000 ng·h/mL. The fraction unbound at 4 h, 5 µM [36] was 0.03, the IC50 [8] was 8 nM and the EC50 (Hepatitis C virus [9]) was 38 nM.
